Source: PubChem BioAssay
T cruzi HTS – inhibitors of intracellular Trypanosoma cruzi; intracellular Trypanosoma cruzi in host cells, plate reader; activity score (inhibition), % at 5.01 µM; 22,000 tested, 4.9% active; in the data active = activity score above about 55%; inconclusive = no clear call, values can overlap the other calls;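 note: parasites and compound incubated about four days before reading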
INS-1E ATP HTS – INS-1E beta cell protection from cytokine death; INS-1E cytokine-induced death, ATP luminescence, 48 h; normalised: neutral wells 0, positive control 100; AID 488910; protection from cytokine-induced ATP loss, % at 10 µM; 20,000 tested, 0.1% active;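 active = mean replicate protection from cytokine-induced ATP loss at least 50% and at least 75% of replicates each reaching 50%; inconclusive = meets only one of the two criteria, mean or replicate share; inactive = fails both the mean and replicate share criteria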
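Material: INS-1E rat cells; Quantity: 8000 cells/well; Buffer or medium: phenol-red-free RPMI with 5% fetal bovine serum; Probe or stimulus: cytokine cocktail of IFN-γ, TNF-α and IL-1β; Compound dosing: single test concentration per compound, delivered by pin transfer; Incubation: 48 h co-treatment, 10 min post-lysis read; Signal: CellTiter-Glo luminescence.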
A1 apoptosis 2 – blocks A1, raising caspase activity; MEF A1-2A-BIM cells, caspase-Glo luminescence, 3 h; percent of clofoctol response, DMSO zero; caspase activation, % (test concentration not listed); 24,000 tested, under 10 active; in the data active = caspase activation above about 5.9%; inconclusive = no clear call, values can overlap the other calls; inactive = below about 2.2%
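System: mouse embryonic fibroblasts co-expressing A1 and BIM (A1-2A-BIM), primed for A1 dependence; amount: 2500 cells/well; doses: 50 nL pinned compound; schedule: cells settled overnight, compound exposure 3 h at 37 °C, 5% CO2; detection: Caspase-Glo 3/7 luminescence, 1 h at room temperature; read-out: Caspase-3/7 activation, seen as rise in luminescence signal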
Numbers stand for hits; – = inactive; ? = inconclusive; · = no result given. The entries come from a sample that favours hits as a whole.

SMILES	T cruzi HTS	INS-1E ATP HTS	A1 apoptosis 2
C[C@H](CO)N1C[C@H](C)[C@H](CN(C)S(=O)(=O)c2ccc(F)cc2)Oc2ncc(-c3cccc(C(F)(F)F)c3)cc2C1=O	89	·	–
C[C@H](CO)N1C[C@H](C)[C@@H](CN(C)S(=O)(=O)c2ccc(Cl)cc2)Oc2c(NC(=O)Nc3ccc(C(F)(F)F)cc3)cccc2C1=O	–	–	–
COc1ccc(S(=O)(=O)Nc2ccc3c(c2)CC(=O)N([C@H](C)CO)C[C@@H](C)[C@@H](CN(C)S(=O)(=O)c2cccs2)O3)cc1	76.8	–	–
C[C@@H]1CN([C@@H](C)CO)C(=O)Cc2cc(NC(=O)Nc3ccc(C(F)(F)F)cc3)ccc2O[C@H]1CN(C)Cc1ccc(Cl)c(Cl)c1	·	·	–
C[C@@H]1CN([C@H](C)CO)C(=O)c2cccc(NC(=O)C3CC3)c2O[C@@H]1CN(C)S(=O)(=O)c1cn(C)cn1	–	–	·
CC(C)NC(=O)N(C)C[C@@H]1Oc2ccc(NS(=O)(=O)c3ccc(F)cc3)cc2C(=O)N([C@@H](C)CO)C[C@H]1C	–	–	–
O=C(NO)c1ccc(C(=O)N/N=C/c2cccc(Oc3ccccc3)c2)cc1	–	–	–
C[C@@H]1CCCCO[C@H](CN(C)Cc2ccc(C(=O)Nc3ccccc3N)cc2)[C@@H](C)CN([C@H](C)CO)C(=O)c2cc(NS(=O)(=O)c3ccccc3)ccc2O1	·	·	–
C[C@H](CO)N1C[C@H](C)[C@@H](CN(C)S(=O)(=O)c2ccc(F)cc2)Oc2c(NC(=O)Nc3ccc(C(F)(F)F)cc3)cccc2C1=O	56.8	–	–
C[C@H]1CN([C@@H](C)CO)C(=O)c2cccc(NS(=O)(=O)c3ccccc3)c2O[C@H]1CN(C)S(=O)(=O)c1ccc(Cl)cc1	–	–	·
Cc1noc(C)c1S(=O)(=O)N(C)C[C@H]1OCCCC[C@H](C)Oc2ccc(NS(=O)(=O)c3ccccc3)cc2C(=O)N([C@H](C)CO)C[C@H]1C	·	·	–
C[C@H](CO)N1C[C@H](C)[C@@H](CN(C)CC2CCCCC2)Oc2ccc(NS(=O)(=O)c3ccc(Cl)cc3)cc2CC1=O	·	·	–
Cc1ccc(S(=O)(=O)Nc2ccc3c(c2)CC(=O)N([C@H](C)CO)C[C@@H](C)[C@@H](CN(C)S(=O)(=O)c2ccccc2)O3)cc1	69.1	–	·
C[C@@H]1CN([C@@H](C)CO)C(=O)c2cc(NC(=O)Nc3ccc(C(F)(F)F)cc3)ccc2O[C@H]1CN(C)S(=O)(=O)c1cccs1	71	–	–
O=C(O)CCCCCCC(=O)N/N=C/c1cccc(Br)c1	–	–	–
O=C(O)CCCCCCC(=O)N/N=C/c1ccc([N+](=O)[O-])s1	–	–	–
C[C@H](CO)N1C[C@H](C)[C@H](CN(C)Cc2ccc(F)cc2)Oc2ncc(-c3cc4ccccc4o3)cc2C1=O	78.3	·	–
CC(C)(C)OC(=O)CC[C@@]12N=C(c3ccc(OCCCO)cc3)O[C@@H]1c1ccccc1N(CCS(=O)(=O)c1ccccc1)C2=O	·	·	–
C[C@H](CO)N1C[C@H](C)[C@@H](CN(C)Cc2ccc(C(=O)Nc3ccccc3N)cc2)Oc2c(NS(=O)(=O)c3ccccc3)cccc2C1=O	–	–	–
C[C@@H]1CN([C@H](C)CO)C(=O)Cc2cc(NC(=O)Nc3ccc(C(F)(F)F)cc3)ccc2O[C@@H]1CN(C)Cc1ccc(Cl)c(Cl)c1	65	–	·
Cc1ccc(S(=O)(=O)N(C)C[C@H]2Oc3c(NC(=O)Nc4ccc(F)cc4)cccc3C(=O)N([C@@H](C)CO)C[C@H]2C)cc1	–	–	–
Cc1ccc(S(=O)(=O)N(C)C[C@H]2Oc3ccc(NC(=O)CCCCCC(=O)Nc4ccccc4N)cc3C(=O)N([C@H](C)CO)C[C@@H]2C)cc1	–	–	?
COC(=O)CCCCCCC(=O)N/N=C/c1ccc([N+](=O)[O-])s1	81	–	–
C[C@@H]1CCCCO[C@H](CN(C)Cc2ccc(Cl)c(Cl)c2)[C@@H](C)CN([C@@H](C)CO)C(=O)c2cc(NC(=O)NC3CCCCC3)ccc2O1	·	·	–
Cc1ccc(S(=O)(=O)Nc2ccc3c(c2)C(=O)N([C@@H](C)CO)C[C@H](C)[C@@H](CN(C)C(=O)Nc2c(C)noc2C)O3)cc1	–	–	–
Cc1noc(C)c1S(=O)(=O)Nc1ccc2c(c1)CC(=O)N([C@H](C)CO)C[C@@H](C)[C@@H](CN(C)C(=O)Nc1ccc3c(c1)OCO3)O2	–	–	·
